In PMC3041911 (Journal of Molecular Neuroscience, 2010):
pIC50: −log10 of the molar value. Several values for one entry are separate records, joined by “and”; a condition that tells them apart may be missing. Equal values may be shown once. Read-outs that look alike come from different tables or passages of the source.

What was measured:
[1] = test system: Aβ38, Aβ40 and Aβ42 formation in H4 cells overexpressing human APPK595N/M596L; assay: Aβ secretion assay; format: cell-based; settings: for Emax: Homo sapiens; for Aβ38 E max / Aβ40 E max / Aβ42 E max / pIC50: H4 cells hAPPK595N/M596L, 24 h treatment; for Effect on Aβ species at low nanomolar (sub-inhibitory) concentrations: low nanomolar concentrations (DAPT: 10 nM)
Method in brief: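 H4 human neuroglioma line stably transfected with human APP695 K595N/M596L (Swedish) under a CMV/chicken β-actin promoter. Cells were plated at 1×10^4 per 96-well in OptiMEM with 10% FBS, 1% penicillin/streptomycin, 200 μg/ml hygromycin-B and 2.5 μg/ml blasticidin-S. After 48 h the medium was exchanged and cells were dosed for 24 h at 37°C, 5% CO2 with DMSO-dissolved compound at a range of concentrations, vehicle constant.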

[2] = test system: Aβ38, Aβ40 and Aβ42 formation in primary chicken telencephalic neurons; assay: Aβ secretion assay; format: cell-based; settings: for Aβ38 E max / Aβ40 E max / Aβ42 E max / pIC50: 24 h treatment
Method in brief: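 Telencephalic neurons from E8 Lohman Brown chicken embryos, mechanically dissociated through a nylon sieve. Neurons were plated at 1.8×10^6 per poly-D-lysine-coated 24-well in DMEM (4.5 g glucose/l, 5% Nu Serum, 0.01% gentamicin, 2 mM L-glutamine). After 48 h the medium was exchanged and neurons were treated for 24 h at 37°C, 5% CO2 with DMSO-dissolved compound at a range of concentrations, vehicle constant.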

[3] = test system: H4 cells overexpressing human APPK595N/M596L; assay: MTT viability assay, H4 cells; format: cell-based; settings: data not shown
[4] = test system: primary chicken telencephalic neurons; assay: MTT viability assay, primary chicken neurons; format: cell-based; settings: data not shown
Method in brief: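 MTT viability assay in primary E8 chicken telencephalic neurons. Neurons were plated at 3×10^5 per poly-D-lysine-coated 96-well in DMEM with 5% Nu Serum, 0.01% gentamicin and 2 mM L-glutamine, kept at 37°C, 5% CO2, and exposed to DMSO-dissolved compound over a concentration range.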

[5] = test system: Aβ formation in primary human neuronal cultures; settings: read-out: IC50 Aβ total, ref Dovey et al. [2001]; cited from earlier work
[6] = test system: total Aβ content in brain tissue; settings: in vivo administration; ref Dovey et al. [2001]; cited from earlier work
Aβ42 levels = settings: 100 μM; ref Okochi et al. [2006]; cited from earlier work
[7] = H4 cells, 10 μM compound, 24 h, mean ± SEM
[8] = primary chicken neurons, 10 μM compound, 24 h, mean ± SEM
[9] = read-out: Aβ38 IC50, primary chicken neurons
[10] = read-out: Aβ40 IC50, primary chicken neurons
[11] = read-out: Aβ42 IC50, primary chicken neurons
[12] = H4 cells, 100 μM compound, 24 h, mean ± SEM
[13] = primary chicken neurons, 25 μM compound, 24 h, mean ± SEM
[14] = primary chicken neurons, 50 μM compound, 24 h, mean ± SEM

| Compound | pIC50 ([1]; read-out: Aβ38 IC50) | pIC50 ([1]; read-out: Aβ40 IC50) | pIC50 ([1]; read-out: Aβ42 IC50) | pIC50 [2, 9] | pIC50 [2, 10] | pIC50 [2, 11] | Aβ38 level in percent of vehicle-treated cultures [2, 8] [%] | Aβ42 level in percent of vehicle-treated cultures [2, 8] [%] | Cell viability (MTT), result in words [3] | Cell viability (MTT), result in words [4] | Aβ38 E max [1] [%] | Aβ40 E max [1] [%] | Aβ42 E max [1] [%] | Concentration at which Aβ38, Aβ40 and Aβ42 levels start to decline ([1]; H4 cells, 24 h) [nM] | Effect on Aβ species at low nanomolar (sub-inhibitory) concentrations ([1]; H4 cells) | Concentration at which Aβ38, Aβ40 and Aβ42 levels start to decline ([2]; primary chicken neurons, 24 h) [nM] | Aβ38 E max ([2]; primary chicken neurons) [%] | Aβ40 E max ([2]; primary chicken neurons) [%] | Aβ42 E max ([2]; primary chicken neurons) [%] | Effect on Aβ species at low nanomolar (sub-inhibitory) concentrations ([2]; primary chicken neurons) | further results |
| --- | --- | --- | --- | --- | --- | --- | --- | --- | --- | --- | --- | --- | --- | --- | --- | --- | --- | --- | --- | --- | --- |
| CCCC[C@@H](C=O)NC(=O)[C@H](CC(C)C)NC(=O)OCc1ccccc1 [Calpeptin, benzyloxycarbonylleucyl-norleucinal] |  |  |  |  |  |  | 31.1 ± 1.8 | 259.3 ± 7.3 | No toxicity | No toxicity |  |  |  |  |  |  |  |  |  |  | Aβ38 level in percent of vehicle-treated cultures [1, 7]: 12.9 ± 2.6%; Aβ40 level in percent of vehicle-treated cultures [1, 7]: 35.5 ± 2.2%; Aβ42 level in percent of vehicle-treated cultures [1, 7]: 90.3 ± 6.0%; Effect on Aβ levels up to 1 μM ([1]; H4 cells, up to a concentration of 1 μM): did not evoke any dramatic changes; Emax ([1]; 24 h, read-out: Aβ38 E max): 100%; Emax ([1]; 24 h, read-out: Aβ40 E max): 100%; Aβ40 level in percent of vehicle-treated cultures [2, 8]: 89.9 ± 3.8%; Effect on Aβ levels up to 1 μM ([2]; primary chicken neurons, up to a concentration of 1 μM): no effect |
| CSc1ccc(/C=C2/C(C)=C(CC(=O)O)c3cc(F)ccc32)cc1 [Sulindac sulfide, (Z)-5-fluoro-2-methyl-1-[p-(methylthio)benzylidene]indene-3-acetic acid] |  |  |  |  |  |  |  |  |  |  |  |  |  |  |  |  |  |  |  |  | Aβ42 level in percent of vehicle-treated cultures ([1]; H4 cells, 50 μM compound, 24 h, mean ± SEM): 75.0 ± 7.1%; Aβ40 production (effect in words) ([1]; H4 cells, 100 μM compound, 24 h): unaltered; Aβ42 level in percent of vehicle-treated cultures [1, 12]: 39.3 ± 2.0%; Concentration at which Aβ42 levels start to decline ([1]; H4 cells, 24 h): 50 µM; Emax ([1]; 24 h, read-out: Aβ42 E max): 100%; Aβ38 level in percent of vehicle-treated cultures [2, 13]: approximately 149.7 ± 6.4%; Aβ42 level in percent of vehicle-treated cultures [2, 13]: 54.7 ± 6.4%; Aβ42 level in percent of vehicle-treated cultures [2, 14]: 25.3 ± 2.1%; Concentration at which Aβ42 levels start to decline ([2]; primary chicken neurons, 24 h): 25 µM; Concentration at which cell toxicity starts (viability assay) ([3]; minor cell toxicity): 150 µM; Concentration at which toxicity starts (viability assay) [4]: 75 µM |
| O=C(O)c1cc(Oc2ccc([N+](=O)[O-])cc2)cc(Oc2ccc([N+](=O)[O-])cc2)c1 [CW, 3,5-bis(4-nitrophenoxy)benzoic acid] |  |  |  |  |  |  | 127.9 ± 0.9 | 63.6 ± 2.4 | no cell toxicity |  |  |  |  |  |  |  |  |  |  |  | Aβ38 level in percent of vehicle-treated cultures [1, 12]: 287.5 ± 31.2%; Aβ42 level in percent of vehicle-treated cultures [1, 12]: 16.0 ± 1.8%; Concentration at which Aβ42 levels start to decline ([1]; H4 cells, 24 h): 50 µM; Emax ([1]; 24 h, read-out: Aβ42 E max): 100%; Aβ38 level in percent of vehicle-treated cultures [2, 14]: 159.3 ± 8.0%; Aβ42 level in percent of vehicle-treated cultures [2, 14]: 29.9 ± 1.2%; Concentration at which Aβ42 levels start to decline ([2]; primary chicken neurons, 24 h): 5 µM; Aβ40 content (effect in words) ([2]; primary chicken neurons, up to 50 μM compound): unchanged; Concentration at which toxicity starts (viability assay) [4]: 150 µM; Effect on Aβ42 levels (Aβ42 levels): reduce Aβ42 levels |

Second part, led by results:

| pIC50 ([1]; read-out: Aβ38 IC50) | pIC50 ([1]; read-out: Aβ40 IC50) | pIC50 ([1]; read-out: Aβ42 IC50) | pIC50 [2, 9] | pIC50 [2, 10] | pIC50 [2, 11] | Compound | Aβ38 level in percent of vehicle-treated cultures [2, 8] [%] | Aβ42 level in percent of vehicle-treated cultures [2, 8] [%] | Cell viability (MTT), result in words [3] | Cell viability (MTT), result in words [4] | Aβ38 E max [1] [%] | Aβ40 E max [1] [%] | Aβ42 E max [1] [%] | Concentration at which Aβ38, Aβ40 and Aβ42 levels start to decline ([1]; H4 cells, 24 h) [nM] | Effect on Aβ species at low nanomolar (sub-inhibitory) concentrations ([1]; H4 cells) | Concentration at which Aβ38, Aβ40 and Aβ42 levels start to decline ([2]; primary chicken neurons, 24 h) [nM] | Aβ38 E max ([2]; primary chicken neurons) [%] | Aβ40 E max ([2]; primary chicken neurons) [%] | Aβ42 E max ([2]; primary chicken neurons) [%] | Effect on Aβ species at low nanomolar (sub-inhibitory) concentrations ([2]; primary chicken neurons) | further results |
| --- | --- | --- | --- | --- | --- | --- | --- | --- | --- | --- | --- | --- | --- | --- | --- | --- | --- | --- | --- | --- | --- |
| 7.30 | 7.21 | 7.20 and 7.19 | 7.15 | 7.03 | 7.00 | C[C@H](NC(=O)Cc1cc(F)cc(F)c1)C(=O)N[C@H](C(=O)OC(C)(C)C)c1ccccc1 [DAPT, N-[N-(3,5-difluorophenacetyl-L-alanyl)]-S-phenylglycine t-butyl ester] |  |  | not affected | not affected | 100 | 100 | 100 | 50 | increased the formation of all three Aβ species | 100 | 100 | 100 | 100 | no dramatic increase in Aβ levels | pIC50 [5]: 6.94; Concentration in brain tissue that reduced total Aβ content [6]: ≥ 200 nM |
| 7.70 | 7.64 | 7.59 | 7.21 | 7.00 | 6.97 | COC(=O)[C@@H](NC(=O)[C@H](C)NC(=O)Cc1cc(F)cc(F)c1)c1ccccc1 [DAPM, N-(N-3,5-difluorophenacetyl)-L-alanyl-S-phenylglycine methyl ester] |  |  | no effect on cell viability | no effect on cell viability | 100 | 100 | 100 | 50 | increase of all three Aβ forms | 50 | 100 | 100 | 100 | no increase in Aβ secretion |  |
| 7.03 | 6.90 | 6.67 | 8.43 | 8.33 | 8.32 | β-secretase inhibitor IV |  |  | no reduction in cell viability | no reduction in cell viability | 88 | 79 | 86 |  |  | 5 | 91 | 76 | 70 |  | Potency of BACE-1 inhibition in primary cells relative to H4 cell line ([2]; primary chicken neurons versus H4 cells hAPPK595N/M596L): approximately tenfold more potent; Aβ42 reduction ([2]; primary chicken neurons, inhibitor concentration 25 nM): more than 50% |
